The values that follow come from article PMC12217622 (Nature Communications, 2025).

One assay deals with MtLYR8. Description: Radiolabelled LCO binding to membrane fractions, MtLYR8. Conditions: 2 µM competitor. Further details: species or system Medicago truncatula. The procedure, abridged:
(§1)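 N. benthamiana leaves (~20 g) were homogenised at 4 °C in Tris pH 8.5, sucrose, EDTA, DTT, PVPP and protease inhibitors, then spun at 3000 x g and 45,000 x g. The pellet was resuspended in 25 mM Na cacodylate pH 6, 1 mM MgCl2, 1 mM CaCl2, 250 mM sucrose. 35S-LCO (enzymatic NodH sulfation) was bound for 1 h on ice, then filtered through glass fibre, washed and counted by scintillation. Three technical replicates.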

The next assay has as its system TaLYR2D. Description: Radiolabelled LCO binding to membrane fractions, TaLYR2D. Set-up: species or system Triticum aestivum. Conditions: 2 µM competitor. The procedure, abridged: as §1
Assay [1] has as its system R. irregularis DAOM 197198. Description: Stimulation of AMF root-length colonization by LCO and CO4 treatments in wheat. It is filed as in vivo, Triticum aestivum. Conditions: 10^−7 M treatment. Summed up: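 Fielder wheat carried a pZmUBI:BdLYR2-cmyc cassette or empty vector, two lines each. Surface-sterilised seeds were germinated 1 week at 4 °C and 3 days at 25 °C, then planted in attapulgite with 500 R. irregularis DAOM 197198 spores. Plants got 0.5x Long Ashton (7.5 µM NaH2PO4) with 10^-7 M LCO or CO4 or 0.05% acetonitrile at start, 2 and 4 weeks. Roots were stained at 5–6 wpi; colonization was normalised to untreated controls; Kruskal-Wallis test.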

The subject of another assay is TaLYR2B. The assay can be described thus: Radiolabelled LCO binding to membrane fractions, TaLYR2B. The note with it: 2 µM competitor. Set-up: species or system Triticum aestivum. Summed up: as §1
The subject of the next assay is TaLYR2A. Description: Radiolabelled LCO binding to membrane fractions, TaLYR2A. Conditions: 2 µM competitor. Set-up: species or system Triticum aestivum. The procedure, abridged: as §1

SMILES strings stand for the structures.

In the case of `CC(=O)N[C@H]1[C@H](O[C@H]2[C@H](O)[C@@H](NC(C)=O)C(O)O[C@@H]2CO)O[C@H](CO)[C@@H](O[C@@H]2O[C@H](CO)[C@@H](O[C@@H]3O[C@H](CO)[C@@H](O)[C@H](O)[C@H]3NC(C)=O)[C@H](O)[C@H]2NC(C)=O)[C@@H]1O` (stereo partly shown) [CO4], the “competition of LCO binding” value with MtLYR8, in the assay on TaLYR2D, with TaLYR2B and in the assay with TaLYR2A was “complete competition” in each case. The “effect on AMF colonization” value in assay [1] (control wheat plants (empty vector)) is reported as “increased AMF colonization”; in assay [1] (transgenic wheat plants pUbi:BdLYR2), “no further increase”.

With `CC(=O)N[C@H]1[C@H](O[C@H]2[C@H](O)[C@@H](NC(C)=O)[C@H](O[C@H]3[C@H](O)[C@@H](NC(C)=O)[C@H](O[C@H]4[C@H](O)[C@@H](NC(C)=O)C(O)O[C@@H]4CO)O[C@@H]3CO)O[C@@H]2CO)O[C@H](CO)[C@@H](O[C@@H]2O[C@H](CO)[C@@H](O[C@@H]3O[C@H](CO)[C@@H](O[C@@H]4O[C@H](CO)[C@@H](O[C@@H]5O[C@H](CO)[C@@H](O)[C@H](O)[C@H]5NC(C)=O)[C@H](O)[C@H]4NC(C)=O)[C@H](O)[C@H]3NC(C)=O)[C@H](O)[C@H]2NC(C)=O)[C@@H]1O` (stereo partly shown) [CO8], the “competition of LCO binding” value in the assay on MtLYR8, in the assay with TaLYR2D, with TaLYR2B and in the assay with TaLYR2A was “complete competition” throughout.
